Results as given in ChEMBL document CHEMBL4152279, “Synthesis, cytotoxic evaluation and target identification of thieno[2,3-d]pyrimidine derivatives with a dithiocarbamate side chain at C2 position” (Eur J Med Chem, 2018).
Calls of active or inactive are those of the source. The calls are words filed in the database; no cut-off is given here.

Tests used:
[1] = system: A549; assay: Induction of DNA damage in human A549 cells assessed as increase in gamma-H2AX level at 2 uM after 2 hrs by immunoblot analysis; type: functional, cell-based
Outline: (§1)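 A549 cells were treated for 2 h with DMSO as diluent. Total cell lysates were run on 12% SDS-PAGE and transferred to PVDF. Membranes were blocked in PBST with 5% BSA and immunoblotted for γ-H2AX and pS345 CHK1, with HRP secondary detection.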

[2] = system: A549; assay: Induction of DNA damage in human A549 cells assessed as gamma-H2AX foci formation at 2 uM after 2 hrs by DAPI staining based immunofluorescence assay; type: functional, cell-based
Outline: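 A549 cells were treated for 2 h with DMSO as diluent, then fixed. Cells were immunostained with a mouse monoclonal anti-γ-H2AX antibody, with DAPI as DNA counterstain, and γ-H2AX foci were scored by immunofluorescence.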

[3] = system: A549; assay: Induction of DNA damage in human A549 cells assessed as increase in CHK1 phosphorylation level at 2 uM after 2 hrs by immunoblot analysis; type: functional, cell-based; outline: as §1
[4] = system: A549; assay: Cell cycle arrest in human A549 cells assessed as accumulation at G0/G1 phase at cytotoxic IC50 after 24 hrs by propidium iodide staining based flow cytometry (reference value: 46.39 +/- 1.75%); type: functional
[5] = system: A549; assay: Cell cycle arrest in human A549 cells assessed as accumulation at S phase at cytotoxic IC50 after 24 hrs by propidium iodide staining based flow cytometry (reference value: 32.37 +/- 1.23%); type: functional
[6] = system: A549; assay: Cell cycle arrest in human A549 cells assessed as accumulation at G2/M phase at cytotoxic IC50 after 24 hrs by propidium iodide staining based flow cytometry (reference value: 20.95 +/- 0.8%); type: functional

Q: With CC[C@@]1(O)C(=O)OCc2c1cc1n(c2=O)Cc2cc3ccccc3nc2-1 as the compound, how does the Activity [1] read?
A: Active

Q: And the Activity [2]?
A: Active

Q: What about the Activity [3] of the same compound?
A: Active

Q: How did the Activity [4] turn out when O=c1[nH]cc(F)c(=O)[nH]1 [FLUOROURACIL] was run?
A: 29.61%

Q: And the Activity [5]?
A: 59.27%

Q: And the Activity [6]?
A: 8.9%
